Compound activity (PubChem)
Compounds with a hit are over-represented: about 3.5% of the library has one in this group of screens.
MrgX1 ag: agonists of human MrgX1 receptor, primary screen, HEK293 cells, Fluo-4 calcium flux. Mas-related G-protein coupled receptor member X1 (Homo sapiens), Q96LB2. B-score at 10 µM. AID 588627, 2011. Fluo-4 calcium fluorescence, agonist mode; active compounds read high. 0.44% of 310,000 active;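 active = calcium response B-score plate-corrected fluorescence ratio at least 3 library SD, with starting fluorescence B-score inside 5 SD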
Target sequence (Q96LB2 whole entry, looked up): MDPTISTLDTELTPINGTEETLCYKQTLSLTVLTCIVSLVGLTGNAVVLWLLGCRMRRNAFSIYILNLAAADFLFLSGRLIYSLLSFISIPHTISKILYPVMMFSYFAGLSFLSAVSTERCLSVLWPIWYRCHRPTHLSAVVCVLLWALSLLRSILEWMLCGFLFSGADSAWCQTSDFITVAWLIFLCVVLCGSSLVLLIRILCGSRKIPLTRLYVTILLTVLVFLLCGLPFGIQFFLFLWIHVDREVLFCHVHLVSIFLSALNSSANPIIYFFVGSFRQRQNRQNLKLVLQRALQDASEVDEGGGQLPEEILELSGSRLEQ
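Material – MrgX1-expressing HEK293 cells · Input – 15,000 cells seeded per well · Dosing – compound as first of three additions · Times – overnight seeding, then 1 h dark dye loading · Measured by – kinetic Fluo-4 NW fluorescence of intracellular calcium · Read-out – B-scored fluorescence response ratio · Benchmarks – positive and negative control wells on each plate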
RGS4 block: RGS4 inhibitors, primary screen, cell-based, HEK293 M3R inducible RGS4, calcium flux; B-score at 10 µM; 0.45% of 310,000 active; Fluo-4 calcium flux; active compounds read high; triggered by carbachol at its EC20;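 active = B-score, a plate-corrected calcium signal, over three deviations above library mean, with baseline fluorescence within five deviations of library mean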;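 also: RGS4 expression induced by doxycycline in cells with stable M3 receptor; B-score is computed from the integrated fluorescence ratio over baseline after carbachol; higher B-score means a larger calcium signal and so more RGS4 inhibition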
Target sequence (P49798 whole entry, looked up): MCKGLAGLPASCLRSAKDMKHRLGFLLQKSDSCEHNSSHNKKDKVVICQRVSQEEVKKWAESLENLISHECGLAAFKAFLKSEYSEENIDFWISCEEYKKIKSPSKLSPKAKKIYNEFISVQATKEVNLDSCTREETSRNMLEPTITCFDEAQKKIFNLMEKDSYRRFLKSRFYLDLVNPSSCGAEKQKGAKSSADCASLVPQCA
MrgX1 antag: antagonists of human MrgX1 receptor, primary screen, HEK293 cells, Fluo-4 calcium flux; BAM8-22 antagonism; active compounds read low; AID 588676, 2011; Mas-related G-protein coupled receptor member X1 (Homo sapiens), Q96LB2; 1.3% of 310,000 active; B-score at 10 µM;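 active = calcium-response B-score plate-corrected more than 3 library SD below zero, starting fluorescence within 5 deviations, no agonist response on first addition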;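 also: peak minus trough fluorescence over baseline after final BAM8-22 challenge near maximal dose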
MrgX1 PAM: positive allosteric modulators of MrgX1, primary screen, HEK293 cells, Fluo-4 calcium flux; AID 588675, 2011; 0.63% of 310,000 active; B-score at 10 µM; Mas-related G-protein coupled receptor member X1 (Homo sapiens), Q96LB2; FDSS; active compounds read high;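 active = plate-corrected calcium response at least 3 library SD above typical, normal starting fluorescence, not activating the receptor alone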;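 also: compound read alongside a low EC10 to EC30 dose of BAM8-22 agonist; peak minus trough fluorescence over baseline measured at the second addition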
RGS4 pot: RGS4 potentiators or activators, primary screen, cell-based, HEK293 M3R inducible RGS4, calcium flux | AID 463111, 2010 | B-score at 10 µM | carbachol calcium flux Fluo4; active compounds read low | 0.92% of 310,000 active;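 active = B-score of the integrated calcium signal more than 4 SD below the library mean, with starting fluorescence not abnormally high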;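 also: negative B-score means reduced calcium response which marks RGS4 activation or potentiation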
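Assay system: HEK293 FlpIn-TREx cells, stable M3R, doxycycline-inducible RGS4 / Probe or stimulus: carbachol, ECmax concentration / Times: overnight RGS4 induction, 30 min dye load 37 °C, 20 min compound RT / Signal: kinetic calcium fluorescence imaging with Fluo4-AM dye, 2 µM / Measure: Agonist-evoked peak-minus-minimum fluorescence over baseline, integrated ratio, B score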
MrgX1 PAM conf: MrgX1 positive allosteric modulators, duplicate retest, confirmation, HEK293 cells, Fluo-4 calcium flux. activation (ratio percentage), % at 10 µM. 13% of 1,200 active. AID 602413, 2012. Fluo-4 calcium fluorescence, FDSS. shares compounds with MrgX1 PAM;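 active = ratio at least 3 SD above the weak peptide control, stable starting fluorescence, no direct agonism earlier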;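 also: compound followed by low BAM8-22 agonist challenge near EC20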
HEK293 Ca flux: nonspecific calcium signal in parental HEK293, confirmation, counter-screen for MrgX1 antagonist project, parental HEK293 cells, Fluo-4 calcium flux. Fluo-4 calcium fluorescence, FDSS. 2% of 4,000 active. shares compounds with MrgX1 antag. fluorescence ratio F(max-min)/F0 at 10 µM;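 active = duplicate-averaged calcium fluorescence ratio at least three times the standard deviation of buffer wells, a nonspecific response in parental cells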
HEK293 Ca counter: calcium response in parental HEK293 cells, primary screen, counter-screen for MrgX1 allosteric activator project, cell-based, Fluo-4 calcium flux, duplicate. shares compounds with MrgX1 antag. Fluo-4 fluorescence ratio; active compounds read high. fluorescence ratio F(max-min)/F0 at 10 µM. 0.4% of 4,000 active;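 active = calcium fluorescence ratio, averaged over duplicates, at least 3 SD of the buffer-well ratio, meaning a nonspecific response in receptor-free cells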;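 also: untransfected parental HEK293 lacking MrgX1 used as counterscreen for MrgX1 allosteric activators; fluorescence change taken during the second addition on a kinetic imager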
HEK293 Ca cntr2: calcium response in parental HEK293 cells, primary screen, counter-screen for MrgX1 agonist project, cell-based, Fluo-4 calcium flux, duplicate, agonist mode. shares compounds with MrgX1 antag. Fluo-4 calcium fluorescence (FDSS); active compounds read high. fluorescence ratio F(max-min)/F0 at 10 µM. 8.7% of 4,000 active. AID 624115, 2012;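 active = calcium fluorescence ratio at least three times the spread of buffer wells, meaning a non-specific response in parental cells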
An asterisk follows results filed as active; i = inactive; . = not tested or not shown.

SMILES | MrgX1 ag | RGS4 block | MrgX1 antag | MrgX1 PAM | RGS4 pot | MrgX1 PAM conf | HEK293 Ca flux | HEK293 Ca counter | HEK293 Ca cntr2
O=C(NCc1ccccn1)c1cc(Cl)ccc1OCc1ccccc1 | i | i | i | 6.9* | i | i | i | i | i
Cc1cccc(N2CCN(C(=O)C(Cc3ccccc3)n3cccc3)CC2)c1C (centres undefined) | i | i | i | i | i | . | . | . | .
CCc1nn2c(N)c(/C=C3\C=Nc4ccccc43)c(=O)nc2s1 | i | i | i | 6.8* | i | 12%* | i | i | i
CC1=NNC(=O)/C1=C\c1cn(-c2ccccc2)nc1-c1ccc(F)cc1 | . | i | . | . | i | . | . | . | .
Cc1ccc(C)n1-n1cnc2sc(-c3ccccc3)cc2c1=O | i | i | i | 7.8* | i | i | i | i | i
O=C(NCCCN1CCCCC1)C1CCN(S(=O)(=O)N2CCC3(CC2)OCCO3)CC1 | i | i | i | i | i | . | . | . | .
CC(C)C(O)(c1ccccc1)C(CN1CCOCC1)c1ccccc1 (centres undefined) | i | i | i | 8.4* | i | i | i | i | i
COC(=O)c1ccccc1NC(=S)NC(=O)C1CCCCC1 | i | i | i | 7.5* | i | i | i | i | i
COc1ccc(CC(=O)N2CCC(c3ccccc3)C2)cc1 (centres undefined) | i | i | i | 8* | i | i | i | i | i
COc1ccc(NC2CCCN(C(=O)c3cccc(N4CCNC4=O)c3)C2)cc1 (centres undefined) | i | i | i | i | i | . | . | . | .
Cc1ccc(Nc2nc(-c3cccnc3)cs2)cc1C | i | i | i | 6.5* | i | i | i | i | i
CSCc1cc(N2CCOCC2)nc(-c2ccccc2)n1 | i | i | i | i | i | . | . | . | .
COC(=O)c1ccc(Oc2nc(C)cc(Oc3ccccc3)n2)cc1 | i | i | i | 19* | i | 7.3%* | i | i | i
O=C1NC(Cc2ccccc2)C(=O)Nc2ccc(Br)cc21 (centres undefined) | i | i | i | 9.1* | i | i | i | i | i
COc1ccc(-n2nc(C(=O)NCC(=O)NCCCN3CC(C)CC(C)C3)c3ccccc3c2=O)cc1 (centres undefined) | i | i | i | i | i | . | . | . | .
Cc1c(C)c2c(C)nn(-c3ccccc3)c2[nH]c1=O | i | i | i | i | i | . | . | . | .
Nc1nc(CN2CCN(Cc3ccc4c(c3)OCO4)CC2)nc(Nc2ccccc2)n1 | i | i | i | i | i | . | . | . | .
CC(NC(=O)Nc1ccccc1O)(C(F)(F)F)C(F)(F)F | i | i | i | 9.8* | i | i | i | i | i
CN(C)CCCN(C(=O)c1ccc(S(=O)(=O)N(C)C2CCCCC2)cc1)c1nc2ccc(F)cc2s1 | i | i | i | i | i | . | . | . | .
COc1c(Cl)cccc1-c1cn2ccc(C)cc2n1 | i | i | i | 15* | i | i | i | i | i
COc1ccc(CC(=O)NC(=S)Nc2cccc(CO)c2)cc1 | i | i | i | 7.2* | i | i | i | i | i
Cc1ccc2nc(SCC(=O)Nc3cc(C)on3)[nH]c2c1 | i | i | i | i | i | . | . | . | .
CS(=O)(=O)N1CCN(c2ccc(NC(=O)c3ccccc3)cc2)CC1 | i | i | i | i | i | . | . | . | .
CCC1CCCCN1C(=O)COC(=O)CN(C)S(=O)(=O)c1ccc(NC(C)=O)cc1 (centres undefined) | i | i | i | i | i | . | . | . | .
COc1ccc(C(=O)C2CCCN(C(=O)c3cc(C4CC4)[nH]n3)C2)c(C)c1 (centres undefined) | i | i | i | i | i | . | . | . | .
SMILES | MrgX1 ag | RGS4 block | MrgX1 antag | MrgX1 PAM | RGS4 pot | MrgX1 PAM conf | HEK293 Ca flux | HEK293 Ca counter | HEK293 Ca cntr2
Cc1n[nH]c(C)c1S(=O)(=O)N1CCc2ccccc2C1 | i | i | i | 8.4* | i | i | i | i | i
COc1ccc(NC(=O)CN(c2ccc(F)cc2)S(=O)(=O)c2ccccc2)c(OC)c1 | i | i | i | i | i | . | . | . | .
O=C(C1CCCO1)N1CCN(S(=O)(=O)c2ccc(Cl)cc2)CC1 (centres undefined) | i | i | i | 15* | i | i | i | i | i
OC(CCN1CCCCC1)(c1ccccc1)C1C[C@@H]2C=C[C@H]1C2 (some centres undefined) | i | . | i | 6.5* | . | i | i | i | i
Cc1cccc(/C=C2/Sc3ccc(C(=O)N4CCOCC4)cc3NC2=O)c1 | i | i | i | 23* | i | i | i | i | i
Cc1ccc(S(=O)(=O)NC(=S)NC2CCCCC2)cc1 | i | i | i | 10* | i | i | i | i | i
C=CCSc1nc(O)c(C2OC(=O)c3c2ccc(OC)c3OC)c(=O)n1-c1ccccc1 (centres undefined) | i | i | i | 31* | i | i | i | i | i
CC1Cc2ccccc2N1C(=S)NC(=O)c1cccc(Br)c1 (centres undefined) | i | i | i | 10* | i | i | i | i | i
C#CC(CC)(CC)NC(=S)Nc1cccc(C(C)=O)c1 | i | i | i | 8.3* | i | i | i | i | i
c1csc(-c2ccc3ccccc3n2)c1 | i | i | i | i | i | . | . | . | .
O=C1c2cccc3cccc(c23)C(=O)N1CCCc1n[nH]c(=S)n1-c1ccccc1 | i | i | i | i | i | . | . | . | .
